Measured values reported in ChEMBL document CHEMBL1154191, “Evaluation of spirocyclic 3-(3-fluoropropyl)-2-benzofurans as sigma1 receptor ligands for neuroimaging with positron emission tomography” (J Med Chem, 2009).

Tests used:
[1] = Biodistribution in CD1 mouse gonad assessed per gram of wet tissue at 400 to 600 kBq, iv after 5 mins post-injection by gamma counting; format: ADME, organism-based; conditions: in vivo
How it was run: (§1)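 Female CD-1 mice (~8-12 weeks, 20-28 g) were fasted 24 h with free water. Conscious mice got 400-600 kBq [¹⁸F] tracer in saline by tail vein. At 5, 30, 60 or 120 min (n=4-5 per time) they were anesthetized, blood and urine sampled, then killed by cervical dislocation. Organs were weighed and γ-counted, giving % ID/g wet tissue.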

Blood [2] = experiment: Biodistribution in CD1 mouse blood assessed per gram of wet tissue at 400 to 600 kBq, iv after 60 mins post-injection by gamma counting; format: ADME, organism-based; conditions: in vivo, 1 h; how it was run: as §1
[3] = Chemical stability assessed as occurrence of defluorination by radio-TLC and analytical radio-HPLC; format: physicochemical
Cerebellum [4] = experiment: Biodistribution in CD1 mouse cerebellum assessed per gram of wet tissue at 400 to 600 kBq, iv after 30 mins post-injection by gamma counting; format: ADME, organism-based; conditions: in vivo, 0.5 h; how it was run: as §1
Mus musculus [5] = experiment: Plasma concentration in CD1 mouse assessed per gram of wet tissue at 400 to 600 kBq, iv after 60 mins post-injection by gamma counting; format: ADME, organism-based; conditions: in vivo, 1 h
How it was run: (§2)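 Female CD-1 mice (~8-12 weeks, 20-28 g), fasted 24 h with free access to water. 400-600 kBq [18F] tracer in 200 μL saline given by tail vein to conscious mice. At 5, 30, 60 or 120 min pi (n=4-5 per time) mice anaesthetised, blood taken, then euthanised. Samples weighed, γ-counted, %ID/g wet tissue calculated.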

Spleen [6] = experiment: Biodistribution in CD1 mouse spleen assessed per gram of wet tissue at 400 to 600 kBq, iv after 30 mins post-injection by gamma counting; format: ADME, organism-based; conditions: in vivo, 0.5 h
How it was run: (§3)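 Female CD-1 mice (~8-12 weeks, 20-28 g), habituated ≥48 h and fasted 24 h with water available. The [18F] tracer (>150 GBq/μmol at end of synthesis) was given in 200 μL saline into the tail vein of conscious animals. At each time point, n=4-5, mice were anaesthetised, blood and urine sampled, then killed by cervical dislocation. Organs were weighed and γ-counted, and values calculated as % ID/g wet tissue.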

Mus musculus [7] = experiment: Plasma concentration in CD1 mouse assessed per gram of wet tissue at 400 to 600 kBq, iv after 120 mins post-injection by gamma counting; format: ADME, organism-based; conditions: in vivo, 2 h; how it was run: as §2
Blood [8] = experiment: Biodistribution in CD1 mouse blood assessed per gram of wet tissue at 400 to 600 kBq, iv after 120 minspost-injection by gamma counting; format: ADME, organism-based; conditions: in vivo, 2 h; how it was run: as §1
[9] = Biodistribution in CD1 mouse urine assessed as per gram of wet bladder at 400 to 600 kBq, iv after 5 mins post-injection by gamma counting; format: ADME, organism-based; conditions: in vivo; how it was run: as §3
Lung [10] = experiment: Biodistribution in CD1 mouse lung assessed per gram of wet tissue at 400 to 600 kBq, iv after 5 mins post-injection by gamma counting; format: ADME, organism-based; conditions: in vivo; how it was run: as §3
[11] = Biodistribution in CD1 mouse adrenal gland assessed per gram of wet tissue at 400 to 600 kBq, iv after 5 mins post-injection by gamma counting; format: ADME, organism-based; conditions: in vivo; how it was run: as §1
[12] = Drug uptake in CD1 mouse adrenal gland at 400 to 600 kBq, iv after 120 mins post-injection by gamma counting relative to initial uptake; format: ADME, organism-based; conditions: in vivo, 2 h
How it was run: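 Organ % ID/g was measured by γ-counting after tail-vein injection of 400-600 kBq [18F] tracer in saline to fasted female CD-1 mice (n=4-5 per time). The 120 min pi value is expressed relative to the initial (5 min pi) uptake.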

Intestine [13] = experiment: Biodistribution in CD1 mouse intestine assessed per gram of wet tissue at 400 to 600 kBq, iv after 60 mins post-injection by gamma counting; format: ADME, organism-based; conditions: in vivo, 1 h; how it was run: as §1
Lung [14] = experiment: Biodistribution in CD1 mouse lung assessed per gram of wet tissue at 400 to 600 kBq, iv after 120 mins post-injection by gamma counting; format: ADME, organism-based; conditions: in vivo, 2 h; how it was run: as §3
Muscle tissue = experiment: Biodistribution in CD1 mouse muscle assessed per gram of wet tissue at 400 to 600 kBq, iv after 60 mins post-injection by gamma counting; format: ADME, organism-based; conditions: in vivo, 1 h; how it was run: as §3
Cerebellum [15] = experiment: Biodistribution in CD1 mouse cerebellum assessed per gram of wet tissue at 400 to 600 kBq, iv after 60 mins post-injection by gamma counting; format: ADME, organism-based; conditions: in vivo, 1 h; how it was run: as §1
Spleen [16] = experiment: Biodistribution in CD1 mouse spleen assessed per gram of wet tissue at 400 to 600 kBq, iv after 120 mins post-injection by gamma counting; format: ADME, organism-based; conditions: in vivo, 2 h; how it was run: as §3
[17] = Chemical stability in solution of 0.9% NaCl, phosphate buffer saline and Tris-HCl up to 120 mins; format: physicochemical; conditions: 2 h
Heart = experiment: Biodistribution in CD1 mouse heart assessed per gram of wet tissue at 400 to 600 kBq, iv after 5 mins post-injection by gamma counting; format: ADME, organism-based; conditions: in vivo; how it was run: as §1
Intestine [18] = experiment: Biodistribution in CD1 mouse intestine assessed per gram of wet tissue at 400 to 600 kBq, iv after 30 mins post-injection by gamma counting; format: ADME, organism-based; conditions: in vivo, 0.5 h; how it was run: as §1
Brain = experiment: Biodistribution in CD1 mouse brain assessed per gram of wet tissue at 400 to 600 kBq, iv after 60 mins post-injection by gamma counting in presence of 1 mg/kg, ip sigma 1/sigma 2 receptor antagonist haloperidol treated before compound addition; format: organism-based; parameters: dose 1 mg/kg, route intravenous; conditions: in vivo, 1 h
How it was run: (§4)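 Blocking arm in fasted female CD-1 mice (n=5). […] Animals were killed at 60 min post-injection, and organs were weighed and γ-counted as % ID/g wet tissue. Percent change was taken against the 60 min control group, with two-tailed unpaired Student's t test.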

[19] = Ratio of drug level in cerebellum to plasma in CD1 mouse at 400 to 600 kBq, iv after 120 mins post-injection; format: ADME, organism-based
How it was run: (§5)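 Female CD-1 mice (~8-12 weeks, 20-28 g), fasted 24 h with free water; 400-600 kBq tracer in 200 μL saline by tail vein into conscious animals. Killed at set times pi (n=4-5 per time); blood and organs weighed, γ-counted, expressed as % ID/g wet tissue; ratio from cerebellum and plasma uptake.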

Blood [20] = experiment: Biodistribution in CD1 mouse blood assessed per gram of wet tissue at 400 to 600 kBq, iv after 30 mins post-injection by gamma counting; format: ADME, organism-based; conditions: in vivo, 0.5 h; how it was run: as §1
Stomach = experiment: Biodistribution in CD1 mouse stomach assessed per gram of wet tissue at 400 to 600 kBq, iv after 60 mins post-injection by gamma counting in presence of 1 mg/kg, ip sigma 1/sigma 2 receptor antagonist haloperidol treated before compound addition; format: organism-based; parameters: route intravenous; conditions: in vivo, 1 h
How it was run: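 They were killed at 60 min pi, and organs were weighed and γ-counted as % ID/g wet tissue. Comparison with controls used Student's t test (independent, two-tailed).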

Kidney = experiment: Biodistribution in CD1 mouse kidney assessed per gram of wet tissue at 400 to 600 kBq, iv after 60 mins post-injection by gamma counting in presence of 1 mg/kg, ip sigma 1/sigma 2 receptor antagonist haloperidol treated before compound addition; format: organism-based; parameters: dose 1 mg/kg, route intravenous; conditions: in vivo, 1 h; how it was run: as §4
Blood [21] = experiment: Biodistribution in CD1 mouse blood assessed per gram of wet tissue at 400 to 600 kBq, iv after 5 mins post-injection by gamma counting; format: ADME, organism-based; conditions: in vivo; how it was run: as §1
[22] = Ratio of drug level in cerebellum to plasma in CD1 mouse at 400 to 600 kBq, iv after 5 mins post-injection; format: ADME, organism-based; how it was run: as §5

## [18F]CCCC1OC2(CCN(Cc3ccccc3)CC2)c2ccccc21 (configuration not stated)
[1]
  Drug uptake: 3.4 %ID
Blood [2]
  Drug uptake: 0.37 %ID
[3]
  Stability: Stable
Cerebellum [4]
  Drug uptake: 3.71 %ID
Mus musculus [5]
  Drug uptake: 0.52 %ID
Spleen [6]
  Drug uptake: 5.86 %ID
Mus musculus [7]
  Drug uptake: 0.44 %ID
Blood [8]
  Drug uptake: 0.48 %ID
[9]
  Drug uptake: 2.89 %ID
Lung [10]
  Drug uptake: 16.2 %ID
[11]
  Drug uptake: 10.6 %ID
[12]
  Drug uptake: > 70%
Intestine [13]
  Drug uptake: 6.59 %ID
Lung [14]
  Drug uptake: 3.37 %ID
Muscle tissue
  Drug uptake: 0.97 %ID
Cerebellum [15]
  Drug uptake: 2.99 %ID
Spleen [16]
  Drug uptake: 4.65 %ID
[17]
  Stability: Stable
Heart
  Drug uptake: 6.52 %ID
Intestine [18]
  Drug uptake: 6.81 %ID
Brain
  Drug uptake: 0.54 %ID
[19]
  Kp at 2 h: 5.48
Blood [20]
  Drug uptake: 0.56 %ID
Stomach
  Drug uptake: 5.88 %ID
Kidney
  Drug uptake: 3.42 %ID
Blood [21]
  Drug uptake: 1.44 %ID
[22]
  Kp at 5 min: 2.49
